Source: ChEMBL document CHEMBL1158487, “Small molecule chloropyramine hydrochloride (C4) targets the binding site of focal adhesion kinase and vascular endothelial growth factor receptor 3 and suppresses breast cancer growth in vivo” (J Med Chem, 2009)
The source made the active and inactive calls. No cut-off for these calls is given here.

How the values were obtained:
[1] = test system: MCF7; experiment: Cytotoxicity against human MCF7 cells expressing VEGFR3 assessed as cell viability at 10 uM after 48 hrs by MTS assay; assay type: functional
Procedure, shortened: (§1)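 Viability measured by MTS after 48 h exposure. Cells were seeded at 5.0 × 10^3 per well and attached overnight before compound-containing medium was added. BT474 is a […] subclone grown in RPMI-1640 with 10% FBS and 250 µg/ml insulin. MCF7 stable clones carried either empty pcDNA3 or VEGFR-3. Mean ± SEM, ≥3 experiments, two-tailed t test.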

[2] = target: Vascular endothelial growth factor receptor 3 (Homo sapiens) (UniProt P35916); experiment: Inhibition of VEGFR3 phosphorylation in human BT474 cells assessed as complete dephosphorylation at Tyr1063/1068 activation loop at 1 to 10 uM by Western blotting; assay type: cell-based; conditions: BT-474, TDE = time-dependent effect
Procedure, shortened: (§2)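 BT474 cells were exposed for 24 h to increasing doses (1 and 10 µM). Western blots of lysates were probed with a phospho-specific VEGFR-3 antibody for Tyr1063/1068 in the kinase activation loop.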

[3] = test system: BT-474; experiment: Cytotoxicity against human BT474 cells assessed as reduction in viability at 1 uM after 48 hrs by MTS assay; assay type: functional; procedure, shortened: as §1
[4] = test system: MCF7; experiment: Antitumor activity against human MCF7 cells expressing VEGFR3 xenografted in nude-foxn1nu mouse assessed as reduction in tumor growth at 60 mg/kg, ip qd administered day after injection of cells after 21 days relative to control; assay type: functional; parameters: scale not given: the % may be the effect or the level left; conditions: route intraperitoneal
Procedure, shortened: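 Female 5–6-week hsd:athymic nude-foxn1nu mice (5 per group) were given 2–5 × 10^6 MCF7-VEGFR-3 cells per 200 µl subcutaneously in the right flank. From the next day they received 60 mg/kg ip once daily or PBS vehicle for 21 days. Tumours were measured thrice weekly (volume = length × width² × 0.5), then excised and weighed at sacrifice.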

[5] = test system: BT-474; experiment: Cytotoxicity against human BT474 cells assessed as cell viability at 100 uM by MTS assay; assay type: functional, cell-based
Procedure, shortened: (§3)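 MTS cell survival assay. Cells were plated at 5.0 × 10^3 per well and allowed to attach overnight, then given fresh medium with or without compound for the designated time. Absorbance was read per the kit protocol. Mean ± SEM of three or more independent experiments.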

[6] = test system: MCF7; experiment: Cytotoxicity against human MCF7 cells assessed as cell viability at 1 uM after 48 hrs by MTS assay; assay type: functional, cell-based; procedure, shortened: as §1
[7] = test system: MCF7; experiment: Decrease in colocalization of FAK-VEGFR3 complex in human MCF7 cells expressing VEGFR3 at 10 uM after 24 hrs by confocal microscopy; assay type: functional; parameters: scale not given: the % may be the effect or the level left
Procedure, shortened: (§4)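 Cells were treated for 24 h with DMSO or 10 µM compound, then dual-immunostained for FAK (Alexa Fluor 488) together with VEGFR-3 or paxillin (Alexa Fluor 546). Confocal microscopy with scatter-plot analysis gave the percentage of colocalized molecules.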

[8] = test system: BT-474; experiment: Antitumor activity against human BT474 cells xenografted in nude-foxn1nu mouse assessed as reduction in tumor growth at 10 mg/kg, ip qd administered day after injection of cells after 14 days relative to control; assay type: functional; parameters: scale not given: the % may be the effect or the level left; conditions: route intraperitoneal
Procedure, shortened: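 Female 5–6-week hsd:athymic nude-foxn1nu mice (5 per group) received 2–5 × 10^6 BT474 cells per 200 µl subcutaneously in the right flank. Dosing at 10 mg/kg ip once daily began the next day. Tumours were measured thrice weekly, with volume = length × width² × 0.5. The study ended at 14 days against a vehicle group.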

[9] = test system: BT-474; experiment: Antiproliferative activity against human BT474 cells after 48 hrs by BrdU incorporation assay; assay type: functional, cell-based
Procedure, shortened: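 Cells plated at 2.5 × 10^3 per well and allowed to attach overnight. Fresh growth medium with or without compound was added along with BrdU labelling reagent, and cells were incubated for the set time. BrdU incorporation was then read with a kit per the manufacturer. Data are mean ± SEM of three or more independent experiments, compared by two-tailed Student's t test.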

[10] = test system: BT-474; experiment: Induction of apoptosis in human BT474 cells assessed as PARP degradation after 48 hrs; assay type: functional, cell-based
[11] = target: Vascular endothelial growth factor receptor 3 (Homo sapiens) (UniProt P35916); experiment: Inhibition of VEGFR3 phosphorylation in human MCF7 cells expressing VEGFR3 assessed as partial dephosphorylation at Tyr1063/1068 activation loop after 24 hrs by Western blotting; assay type: cell-based
[12] = test system: HT-29; experiment: Cytotoxicity against human HT-29 cells after 72 hrs by MTS assay; assay type: functional, cell-based; conditions: HT-29, 72 h
Procedure, shortened: (§5)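 MTS viability assay, read as mitochondrial dehydrogenase activity of metabolically active cells. Cells were seeded at 5.0 × 10^3 per well and attached overnight. Fresh medium with or without compound was added, followed by 72 h exposure at increasing concentrations. Error shown as ±SEM.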

[13] = test system: BT-474; experiment: Decrease in colocalization of FAK-paxillin complex in human BT474 cells at 10 uM after 24 hrs by confocal microscopy; assay type: functional; parameters: scale not given: the % may be the effect or the level left; procedure, shortened: as §4
[14] = target: Focal adhesion kinase 1 (Homo sapiens) (UniProt Q05397); experiment: Inhibition of FAK phosphorylation in human BT474 cells assessed as partial dephosphorylation at 1 uM after 24 hrs by Western blotting; assay type: cell-based; conditions: BT-474
[15] = target: Focal adhesion kinase 1 (Homo sapiens) (UniProt Q05397); experiment: Inhibition of FAK phosphorylation in human MCF7 cells expressing VEGFR3 cells assessed as decrease in total phosphorylation at 10 uM after 24 hrs by immunoprecipitation technique; assay type: cell-based
Procedure, shortened: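 MCF7-VEGFR-3 and BT474 cells were treated for 24 h at 10 µM or 1 µM. FAK was immunoprecipitated and blotted with anti-phosphotyrosine antibody 4G10 to assess total FAK tyrosine phosphorylation.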

[16] = Cytotoxicity against human C8161 cells after 72 hrs by MTS assay; assay type: functional, cell-based; conditions: C8161, 72 h; procedure, shortened: as §5
[17] = test system: T47D; experiment: Cytotoxicity against human T47D cells after 72 hrs by MTS assay; assay type: functional, cell-based; procedure, shortened: as §5
[18] = test system: MCF7; experiment: Induction of apoptosis in human MCF7 cells assessed as PARP degradation after 48 hrs; assay type: functional, cell-based
[19] = Cytotoxicity against human MCF10A cells assessed as cell viability at 0.1 to 10 uM by MTS assay; assay type: cell-based; conditions: mcf-10a; procedure, shortened: as §3
[20] = test system: MCF7; experiment: Cytotoxicity against human MCF7 cells assessed as cell viability at 10 uM after 48 hrs by MTS assay; assay type: functional; procedure, shortened: as §1
[21] = test system: BT-474; experiment: Relocalization of FAK-VEGFR3 complex from cytoplasm to nucleus in human BT474 cells at 10 uM after 24 hrs by confocal microscopy; assay type: functional, cell-based
Procedure, shortened: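 BT474 cells given DMSO or 10 µM compound for 24 h, dual-immunostained for FAK (Alexa Fluor 488) and VEGFR-3 (Alexa Fluor 546), imaged by confocal microscopy; percentage of colocalized FAK/VEGFR-3 molecules derived by scatter-plot analysis.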

[22] = test system: MCF7; experiment: Induction of apoptosis in human MCF7 cells at 10 uM after 48 hrs by TUNEL assay; assay type: functional
[23] = test system: BT-474; experiment: Induction of apoptosis in human BT474 cells assessed as procaspase 8 activation after 48 hrs; assay type: functional, cell-based
[24] = target: Vascular endothelial growth factor receptor 3 (Homo sapiens) (UniProt P35916); experiment: Inhibition of VEGFR3 phosphorylation in human BT474 cells assessed as complete dephosphorylation at Tyr1063/1068 activation loop at 10 uM by Western blotting; assay type: cell-based; conditions: BT-474; procedure, shortened: as §2
[25] = test system: MCF7; experiment: Induction of apoptosis in human MCF7 cells expressing VEGFR3 assessed as procaspase 8 activation after 48 hrs; assay type: functional, cell-based
[26] = target: Vascular endothelial growth factor receptor 3 (Homo sapiens) (UniProt P35916); experiment: Inhibition of VEGFR3 phosphorylation in human BT474 cells assessed as partial dephosphorylation at Tyr1063/1068 activation loop at 1 to 10 uM by Western blotting; assay type: cell-based; conditions: BT-474, TDE = time-dependent effect
[27] = target: Focal adhesion kinase 1/vascular endothelial growth factor receptor 3 (Homo sapiens) (UniProt P35916+Q05397); experiment: Disruption of FAK-VEGFR3 binding in human BT474 cells at 10 uM after 24 hrs by immunoprecipitation technique; assay type: cell-based; conditions: BT-474
Procedure, shortened: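 BT474 cells were treated for 24 h with increasing concentrations and then lysed. Lysates were immunoprecipitated with anti-VEGFR-3 antibody, and co-precipitated FAK was detected by western blot.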

[28] = test system: MIA PaCa-2; experiment: Cytotoxicity against human MIAPaCa2 cells after 72 hrs by MTS assay; assay type: functional, cell-based; conditions: MIA PaCa-2, 72 h; procedure, shortened: as §5
[29] = test system: MCF7; experiment: Cytotoxicity against human MCF7 cells expressing VEGFR3 assessed as cell viability after 48 hrs by MTS assay; assay type: functional, cell-based; procedure, shortened: as §1

Vascular endothelial growth factor receptor 3 (Homo sapiens), sequence (P35916 whole entry): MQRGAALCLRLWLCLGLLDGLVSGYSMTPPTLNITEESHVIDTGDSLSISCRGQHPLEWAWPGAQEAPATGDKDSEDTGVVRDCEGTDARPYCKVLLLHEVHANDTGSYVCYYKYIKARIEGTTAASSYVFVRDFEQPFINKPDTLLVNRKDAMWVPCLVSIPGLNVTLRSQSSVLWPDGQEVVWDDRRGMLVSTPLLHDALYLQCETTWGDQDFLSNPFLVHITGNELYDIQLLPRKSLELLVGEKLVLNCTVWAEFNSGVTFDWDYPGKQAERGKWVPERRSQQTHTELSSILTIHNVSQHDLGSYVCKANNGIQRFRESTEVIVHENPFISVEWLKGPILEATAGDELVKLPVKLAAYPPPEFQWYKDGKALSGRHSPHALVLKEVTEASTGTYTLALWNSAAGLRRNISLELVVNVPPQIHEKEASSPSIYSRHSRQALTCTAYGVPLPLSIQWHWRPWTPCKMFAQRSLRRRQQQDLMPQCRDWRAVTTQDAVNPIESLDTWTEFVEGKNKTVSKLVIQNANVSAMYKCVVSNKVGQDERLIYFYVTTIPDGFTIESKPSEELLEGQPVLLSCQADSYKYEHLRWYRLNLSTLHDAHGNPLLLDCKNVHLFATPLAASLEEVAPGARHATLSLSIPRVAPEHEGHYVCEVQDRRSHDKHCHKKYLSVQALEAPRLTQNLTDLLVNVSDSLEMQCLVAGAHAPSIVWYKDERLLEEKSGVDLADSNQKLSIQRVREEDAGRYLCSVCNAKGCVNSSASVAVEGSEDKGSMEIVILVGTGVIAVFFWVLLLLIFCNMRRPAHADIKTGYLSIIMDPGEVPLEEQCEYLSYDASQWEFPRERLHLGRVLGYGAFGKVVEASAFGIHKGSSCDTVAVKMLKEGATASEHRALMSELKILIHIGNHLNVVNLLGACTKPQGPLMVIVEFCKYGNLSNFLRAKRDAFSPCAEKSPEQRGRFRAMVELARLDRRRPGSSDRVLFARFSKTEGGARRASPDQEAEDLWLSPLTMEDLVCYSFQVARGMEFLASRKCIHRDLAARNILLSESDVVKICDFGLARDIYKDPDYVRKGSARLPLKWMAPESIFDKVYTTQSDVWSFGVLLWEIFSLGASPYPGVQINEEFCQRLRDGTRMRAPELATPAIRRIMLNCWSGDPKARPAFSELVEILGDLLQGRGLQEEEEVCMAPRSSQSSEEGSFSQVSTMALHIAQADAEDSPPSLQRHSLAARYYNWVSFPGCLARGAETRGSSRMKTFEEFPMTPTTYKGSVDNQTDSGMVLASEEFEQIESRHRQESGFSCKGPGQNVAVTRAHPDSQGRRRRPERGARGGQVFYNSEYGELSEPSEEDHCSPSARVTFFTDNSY
Focal adhesion kinase 1 (Homo sapiens), sequence (Q05397 2-1052 limits assumed): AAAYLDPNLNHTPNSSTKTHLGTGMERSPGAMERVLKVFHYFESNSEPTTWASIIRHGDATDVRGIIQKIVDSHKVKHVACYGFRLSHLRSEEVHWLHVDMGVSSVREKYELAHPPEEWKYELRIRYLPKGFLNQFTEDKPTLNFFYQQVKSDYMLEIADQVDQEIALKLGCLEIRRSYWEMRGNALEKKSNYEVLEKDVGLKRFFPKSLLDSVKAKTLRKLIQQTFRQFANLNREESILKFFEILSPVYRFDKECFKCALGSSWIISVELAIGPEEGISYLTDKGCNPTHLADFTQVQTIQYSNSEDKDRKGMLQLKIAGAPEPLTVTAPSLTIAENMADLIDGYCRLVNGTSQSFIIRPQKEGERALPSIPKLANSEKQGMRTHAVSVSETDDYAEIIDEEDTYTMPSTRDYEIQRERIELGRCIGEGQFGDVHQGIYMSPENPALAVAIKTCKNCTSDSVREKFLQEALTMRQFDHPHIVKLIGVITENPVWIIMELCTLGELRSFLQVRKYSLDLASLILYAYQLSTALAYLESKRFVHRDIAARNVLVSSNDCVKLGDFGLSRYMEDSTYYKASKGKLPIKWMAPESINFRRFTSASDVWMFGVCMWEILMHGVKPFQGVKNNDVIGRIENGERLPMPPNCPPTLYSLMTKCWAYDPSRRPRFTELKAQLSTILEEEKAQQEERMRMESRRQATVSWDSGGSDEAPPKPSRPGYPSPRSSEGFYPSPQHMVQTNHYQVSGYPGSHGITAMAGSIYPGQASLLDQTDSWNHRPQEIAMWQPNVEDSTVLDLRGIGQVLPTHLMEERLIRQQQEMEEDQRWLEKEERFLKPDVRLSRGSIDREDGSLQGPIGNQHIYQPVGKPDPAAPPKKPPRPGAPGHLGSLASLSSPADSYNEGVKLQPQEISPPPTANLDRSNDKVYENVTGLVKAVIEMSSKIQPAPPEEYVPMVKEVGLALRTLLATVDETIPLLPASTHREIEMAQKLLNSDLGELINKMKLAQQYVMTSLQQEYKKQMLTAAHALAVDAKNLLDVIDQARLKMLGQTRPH
Focal adhesion kinase 1/vascular endothelial growth factor receptor 3 (Homo sapiens), sequence (P35916 whole entry, looked up): as the sequence (P35916 whole entry) above
Focal adhesion kinase 1/vascular endothelial growth factor receptor 3 (Homo sapiens), sequence (Q05397 whole entry, looked up): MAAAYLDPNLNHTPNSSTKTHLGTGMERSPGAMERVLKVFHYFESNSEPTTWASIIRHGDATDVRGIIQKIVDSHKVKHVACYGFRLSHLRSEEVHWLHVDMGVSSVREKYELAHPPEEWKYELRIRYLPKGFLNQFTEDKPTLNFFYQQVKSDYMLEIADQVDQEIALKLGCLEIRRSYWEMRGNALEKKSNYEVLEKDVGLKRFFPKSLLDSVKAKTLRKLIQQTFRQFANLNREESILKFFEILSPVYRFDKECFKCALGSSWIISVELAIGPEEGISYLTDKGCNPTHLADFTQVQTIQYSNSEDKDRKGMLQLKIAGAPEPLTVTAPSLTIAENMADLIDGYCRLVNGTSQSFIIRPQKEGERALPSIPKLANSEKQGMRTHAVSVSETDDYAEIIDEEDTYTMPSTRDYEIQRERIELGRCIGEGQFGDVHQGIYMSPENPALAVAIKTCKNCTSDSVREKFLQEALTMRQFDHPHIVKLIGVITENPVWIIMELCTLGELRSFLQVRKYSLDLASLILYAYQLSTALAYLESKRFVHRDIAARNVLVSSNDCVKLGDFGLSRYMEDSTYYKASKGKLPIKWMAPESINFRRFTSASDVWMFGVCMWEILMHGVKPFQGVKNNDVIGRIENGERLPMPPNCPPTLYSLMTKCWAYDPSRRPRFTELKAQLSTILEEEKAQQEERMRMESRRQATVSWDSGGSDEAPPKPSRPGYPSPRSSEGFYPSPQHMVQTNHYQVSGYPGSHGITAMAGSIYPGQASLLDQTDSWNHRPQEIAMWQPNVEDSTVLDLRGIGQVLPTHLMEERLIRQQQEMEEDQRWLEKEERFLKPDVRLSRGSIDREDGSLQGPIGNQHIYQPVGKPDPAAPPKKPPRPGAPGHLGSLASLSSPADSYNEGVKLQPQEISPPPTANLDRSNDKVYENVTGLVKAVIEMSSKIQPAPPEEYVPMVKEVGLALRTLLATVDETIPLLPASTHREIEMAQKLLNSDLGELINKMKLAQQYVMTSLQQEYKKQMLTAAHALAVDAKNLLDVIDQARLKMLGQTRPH

CN(C)CCN(Cc1ccc(Cl)cc1)c1ccccn1.Cl [CHLORPYRAMIN HYDROCHLORIDE]
fold change (FC) [1]: 2
Activity [2]: tde
Activity [3]: 40%
Activity [4]: 20%
Activity [5]: Active
Activity [6]: Active
Activity [7]: 29%
Activity [8]: 20%
Activity [9]: Dose-dependent effect
Activity [10]: Dose-dependent effect
Activity [11]: Dose-dependent effect
IC50 [12]: 1000 nM
Activity [13]: 76%
Activity [14]: Active
Activity [15]: Active
IC50 [16]: 1000 nM
IC50 [17]: 1000 nM
Activity [18]: Dose-dependent effect
Activity [19]: Active
fold change (FC) [20]: 2
Activity [21]: Active
Activity [22]: 18%
Activity [23]: Dose-dependent effect
Activity [24]: Active
Activity [25]: Dose-dependent effect
Activity [26]: tde
Activity [27]: Active
IC50 [28]: 1000 nM
Activity [29]: Dose-dependent effect
